The source of these data is ChEMBL document CHEMBL1158568, “In silico directed chemical probing of the adenosine receptor family” (Bioorg Med Chem, 2010).

Each structure is given as a SMILES string.

For assay [1], the target named is T1, Adenosine receptor A2b (Homo sapiens) (UniProt P29275).
T1 sequence (whole entry): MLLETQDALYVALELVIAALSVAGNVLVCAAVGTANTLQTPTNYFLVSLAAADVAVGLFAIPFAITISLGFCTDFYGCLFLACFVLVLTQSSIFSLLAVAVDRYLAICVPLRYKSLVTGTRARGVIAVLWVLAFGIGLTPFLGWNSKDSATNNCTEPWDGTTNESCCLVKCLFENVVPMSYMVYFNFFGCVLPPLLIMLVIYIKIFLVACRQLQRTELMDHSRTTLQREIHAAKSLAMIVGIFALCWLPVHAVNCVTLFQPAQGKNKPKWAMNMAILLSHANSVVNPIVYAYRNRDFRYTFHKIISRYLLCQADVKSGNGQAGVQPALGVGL
In words: Displacement of [3H]DPCPX from human adenosine A2B receptor expressed in HEK293 cells at 10 uM after 30 mins by beta scintillation counting. It counts as cell-based. (In general: Displacement assays read how much labelled ligand stays bound in the presence of the test substance.)

Assay [2] concerns the target Histamine H1 receptor (Homo sapiens) (UniProt P35367). In words: Displacement of [3H]pyrilamine from human histamine H1 receptor expressed in CHO cells at 10 uM after 60 mins by beta scintillation counting. Type of assay: cell-based. Summed up:
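CHO-H1 membranes (1 lg protein) in 50 mM Tris–HCl pH 7.4 with 2 nM [3H]pyrilamine and compound at 10 µM; 60 min at 27 °C, duplicates. 10 µM triprolidine for non-specific binding; GF/C filtration, scintillation counting.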

The target in assay [3] is 5-hydroxytryptamine receptor 7 (Homo sapiens) (UniProt P34969). The assay is described as follows: Displacement of [3H]SB269970 from human 5HT7 receptor expressed in HEK293 cells at 10 uM after 60 mins by beta scintillation counting. Type of assay: cell-based. Summed up:
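HEK-293-5-HT7 membranes (5 lg protein) in 50 mM Tris–HCl, 4 mM CaCl2, 1 mM ascorbic acid, 0.1 mM pargyline, pH 7.4; 2 nM [3H]SB269970, compound at 10 µM, 60 min at 37 °C, duplicates. Non-specific defined with 25 µM clozapine.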

Assay [4] deals with T2, Adenosine receptor A2a (Homo sapiens, UniProt P29274). The assay is described as follows: Displacement of [3H]ZM241385 from human adenosine A2A receptor expressed in human HeLa cells after 30 mins by beta scintillation counting. It counts as cell-based. Summed up: (§1)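 Membranes from HeLa-A2A cells, 10 lg protein, in 50 mM Tris–HCl, 1 mM EDTA, 10 mM MgCl2, 2 UI/mL adenosine deaminase, pH 7.4; 3 nM [3H]ZM241385, 30 min at 25 °C, duplicates. 50 µM NECA defined non-specific binding. Single 10 µM point or six concentrations 10 nM–100 µM; Ki by Cheng–Prusoff.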
T2 sequence (P29274 whole entry): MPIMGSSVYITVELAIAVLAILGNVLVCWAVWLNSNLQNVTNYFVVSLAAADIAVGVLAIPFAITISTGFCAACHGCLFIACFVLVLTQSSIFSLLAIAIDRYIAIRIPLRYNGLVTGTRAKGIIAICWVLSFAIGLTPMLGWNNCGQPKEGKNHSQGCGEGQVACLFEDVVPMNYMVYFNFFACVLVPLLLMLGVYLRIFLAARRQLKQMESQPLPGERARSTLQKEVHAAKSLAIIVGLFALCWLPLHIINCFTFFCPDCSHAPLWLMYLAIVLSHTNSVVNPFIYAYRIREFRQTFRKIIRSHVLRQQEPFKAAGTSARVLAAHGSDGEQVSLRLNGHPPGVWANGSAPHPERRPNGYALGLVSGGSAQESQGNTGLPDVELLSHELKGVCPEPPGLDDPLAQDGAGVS

The target in assay [5] is T3, Adenosine receptor A1 (Homo sapiens) (UniProt P30542).
T3 sequence (whole entry): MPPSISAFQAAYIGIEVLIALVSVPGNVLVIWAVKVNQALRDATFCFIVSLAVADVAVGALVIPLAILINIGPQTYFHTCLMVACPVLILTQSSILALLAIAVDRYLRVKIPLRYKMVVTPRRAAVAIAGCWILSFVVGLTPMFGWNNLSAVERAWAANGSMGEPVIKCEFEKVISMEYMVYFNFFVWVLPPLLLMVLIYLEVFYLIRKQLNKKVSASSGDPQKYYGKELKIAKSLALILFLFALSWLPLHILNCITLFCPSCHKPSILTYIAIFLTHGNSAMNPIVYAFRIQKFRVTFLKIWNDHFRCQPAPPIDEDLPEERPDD
In words: Displacement of [3H]DPCPX from human adenosine A1 receptor expressed in CHO cells at 10 uM after 60 mins by beta scintillation counting. It counts as cell-based. Summed up: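 Membranes of CHO-A1 cells (15 lg protein) in 20 mM Hepes, 100 mM NaCl, 10 mM MgCl2, 2 units/ml adenosine deaminase, pH 7.4, with 2 nM [3H]DPCPX; 60 min at 25 °C, duplicates. Non-specific binding with 10 µM (R)-PIA. Filtration, scintillation counting. Single point at 10 µM or six concentrations 10 nM–100 µM; Ki by Cheng–Prusoff.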

In assay [6] the target is T2, Adenosine receptor A2a. The assay is described as follows: Antagonist activity at human adenosine A2A receptor expressed in CHO cells assessed as inhibition of […]-induced cAMP accumulation pre-incubated for 15 mins by enzyme immunoassay. Type of assay: functional, cell-based. Summed up:
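CHO-A2A cells, 10,000/well, in DMEM F-12 with 10% FCS; pre-incubated 15 min at 37 °C with 30 µM rolipram and test compound, then stimulated with 1 µM NECA for 15 min. cAMP measured by enzyme immunoassay at 450 nm; antagonist pKB derived from IC50 via Leff–Dougall equation.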

A further assay concerns the target T4, Adenosine receptor A3 (Homo sapiens, UniProt P0DMS8).
T4 sequence (P0DMS8 whole entry): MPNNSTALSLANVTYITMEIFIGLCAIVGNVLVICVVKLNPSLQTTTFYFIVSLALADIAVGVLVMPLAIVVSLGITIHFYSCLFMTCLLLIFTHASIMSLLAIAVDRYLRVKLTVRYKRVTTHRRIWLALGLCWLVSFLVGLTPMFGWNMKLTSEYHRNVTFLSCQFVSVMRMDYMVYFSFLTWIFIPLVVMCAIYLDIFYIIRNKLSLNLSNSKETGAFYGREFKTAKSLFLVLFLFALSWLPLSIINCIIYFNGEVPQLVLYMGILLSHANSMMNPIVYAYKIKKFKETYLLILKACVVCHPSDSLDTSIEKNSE
The assay is described as follows: Displacement of [3H]NECA from human adenosine A3 receptor expressed in human HeLa cells after 180 mins by beta scintillation counting. Type of assay: cell-based. Summed up:
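HeLa-A3 membranes (90 lg protein) in 50 mM Tris–HCl, 1 mM EDTA, 5 mM MgCl2, 2 UI/mL adenosine deaminase, pH 7.4; 30 nM [3H]NECA, 180 min at 25 °C, triplicates, GF/B filtration. Non-specific with 100 µM (R)-PIA. Tested at 10 µM or six concentrations 10 nM–100 µM; Ki by Cheng–Prusoff.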

In assay [7] the target is T5, Alpha-2A adrenergic receptor (Homo sapiens) (UniProt P08913).
T5 sequence (whole entry): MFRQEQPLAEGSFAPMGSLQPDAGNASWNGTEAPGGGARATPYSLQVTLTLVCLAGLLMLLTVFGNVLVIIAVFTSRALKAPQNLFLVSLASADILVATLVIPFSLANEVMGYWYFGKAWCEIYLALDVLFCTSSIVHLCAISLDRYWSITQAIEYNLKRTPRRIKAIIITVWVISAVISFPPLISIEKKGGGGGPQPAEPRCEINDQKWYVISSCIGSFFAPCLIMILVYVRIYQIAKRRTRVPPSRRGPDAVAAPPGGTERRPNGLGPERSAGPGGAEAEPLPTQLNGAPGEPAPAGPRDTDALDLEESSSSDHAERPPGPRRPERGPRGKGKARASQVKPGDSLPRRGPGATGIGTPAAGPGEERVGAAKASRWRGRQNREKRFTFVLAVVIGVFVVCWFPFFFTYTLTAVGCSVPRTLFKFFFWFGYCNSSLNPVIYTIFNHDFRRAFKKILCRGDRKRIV
The assay is described as follows: Displacement of [3H]MK912 from human adrenergic alpha2A receptor expressed in CHO cells at 10 uM after 30 mins by beta scintillation counting. It counts as cell-based. The gist of the method:
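CHO-a2A membranes (25 lg protein) in 25 mM Na2PO4, pH 7.4, with 0.37 nM [3H]MK-912 and compound at 10 µM; 30 min at 25 °C, duplicates. Non-specific binding with 100 µM norepinephrine; filtration and scintillation counting.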

Assay [8] concerns the target T2, Adenosine receptor A2a. The assay is described as follows: Displacement of [3H]ZM241385 from human adenosine A2A receptor expressed in human HeLa cells at 10 uM after 30 mins by beta scintillation counting. Type of assay: cell-based. Summed up:
as §1

Chain of Histamine H1 receptor (Homo sapiens) (P35367 whole entry): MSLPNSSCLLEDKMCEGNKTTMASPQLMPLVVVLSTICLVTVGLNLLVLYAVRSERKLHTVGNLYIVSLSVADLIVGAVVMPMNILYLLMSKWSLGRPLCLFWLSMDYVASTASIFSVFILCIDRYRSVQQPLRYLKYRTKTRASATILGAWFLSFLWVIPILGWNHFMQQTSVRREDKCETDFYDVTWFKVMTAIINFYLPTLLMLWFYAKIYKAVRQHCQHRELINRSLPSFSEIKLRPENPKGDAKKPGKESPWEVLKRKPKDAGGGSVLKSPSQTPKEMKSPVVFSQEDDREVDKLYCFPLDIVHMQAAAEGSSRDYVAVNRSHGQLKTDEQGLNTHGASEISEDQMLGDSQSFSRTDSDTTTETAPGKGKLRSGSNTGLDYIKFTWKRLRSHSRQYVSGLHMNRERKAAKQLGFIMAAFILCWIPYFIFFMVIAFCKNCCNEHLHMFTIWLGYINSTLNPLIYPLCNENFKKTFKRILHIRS
Chain of 5-hydroxytryptamine receptor 7 (Homo sapiens) (P34969 whole entry): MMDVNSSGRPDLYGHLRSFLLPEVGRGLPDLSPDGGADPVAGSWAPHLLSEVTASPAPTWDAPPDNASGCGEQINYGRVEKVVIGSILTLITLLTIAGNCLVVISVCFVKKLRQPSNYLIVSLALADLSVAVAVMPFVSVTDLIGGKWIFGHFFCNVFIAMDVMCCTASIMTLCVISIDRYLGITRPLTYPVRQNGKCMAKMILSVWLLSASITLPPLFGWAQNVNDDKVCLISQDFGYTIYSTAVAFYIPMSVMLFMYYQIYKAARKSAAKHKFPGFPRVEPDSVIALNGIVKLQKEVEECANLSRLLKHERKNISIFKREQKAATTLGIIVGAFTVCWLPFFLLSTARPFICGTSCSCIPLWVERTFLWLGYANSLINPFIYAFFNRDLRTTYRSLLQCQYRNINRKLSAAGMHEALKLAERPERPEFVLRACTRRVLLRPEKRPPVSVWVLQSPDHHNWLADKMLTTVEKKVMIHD

With `Cc1ccc(-c2nc(C(=O)Nc3ccccn3)c3n2CCCCC3)cc1`, the inhibition in assay [1] came out at 19%; in assay [5], 38.9%; at Adenosine receptor A2a [8] it was 68.9%. Also, the Activity in assay [2] was found to be 39%; in assay [3] it was 18%; in [7], 12%. Also, the inhibitory constant (Ki) at Adenosine receptor A2a [4] is 2510 nM; at Adenosine receptor A3, 3160 nM. At Adenosine receptor A2a [6], the pKb stood at 5.1.

Usually inhibition stands for the share of the control response that was lost under treatment. As a reminder, the Ki is a dissociation constant, usually derived from enzyme kinetics or from competition with a known ligand. In general, pKb refers to −log10 of the Kb, conventionally taken in molar units.
